Drawing on ChEMBL document CHEMBL1132785, “Optimising inhibitors of trypanothione reductase using solid-phase chemistry” (Bioorg Med Chem Lett, 2000), this text covers Ki for eight molecules.

Sequence of Trypanothione reductase (P28593 whole entry): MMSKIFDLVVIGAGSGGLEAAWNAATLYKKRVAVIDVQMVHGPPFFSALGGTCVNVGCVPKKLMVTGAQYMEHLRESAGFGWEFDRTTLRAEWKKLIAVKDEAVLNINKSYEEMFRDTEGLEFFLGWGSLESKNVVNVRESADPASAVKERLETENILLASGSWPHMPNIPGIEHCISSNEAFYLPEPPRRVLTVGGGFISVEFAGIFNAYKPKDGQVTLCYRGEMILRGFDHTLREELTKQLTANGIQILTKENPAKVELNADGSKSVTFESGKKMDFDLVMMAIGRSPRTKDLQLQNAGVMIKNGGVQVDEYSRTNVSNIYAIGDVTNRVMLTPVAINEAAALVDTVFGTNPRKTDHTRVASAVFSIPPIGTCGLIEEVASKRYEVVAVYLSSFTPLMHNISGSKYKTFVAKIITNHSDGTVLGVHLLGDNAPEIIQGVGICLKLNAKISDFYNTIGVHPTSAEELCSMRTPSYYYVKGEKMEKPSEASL

This experiment concerns the target Trypanothione reductase (Trypanosoma cruzi, UniProt P28593). The experiment is described as follows: The compound was evaluated for inhibition of trypanothione reductase enzyme. Put shortly: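 Substrate oxidised trypanothione at six levels spanning 0.25–5 × Km, with inhibitor at four experimentally chosen concentrations. Each condition run in triplicate. Ki obtained by fitting rates to the noncompetitive inhibition equation v = Vmax[S]/(1+[I]/Ki)/(Km+[S]).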
Molecule `O=C(Cc1c[nH]c2ccccc12)NCCCNCCCCNCCCNC(=O)Cc1c[nH]c2ccccc12` gave a Ki of 0.39 µM. In turn, `O=C(Cc1c[nH]c2ccc(Br)cc12)NCCCNCCCCNCCCNC(=O)Cc1c[nH]c2ccc(Br)cc12` registered a Ki of 0.076 µM.

The molecule `O=C(NCCCNCCCCNCCCNC(=O)c1cnc2cc(C(F)(F)F)ccc2c1O)c1cnc2cc(C(F)(F)F)ccc2c1O` gave a Ki of 0.75 µM. Against the preceding molecule, the Ki is about 9.9-fold higher. With `COc1ccc2[nH]cc(CC(=O)NCCCNCCCCNCCCNC(=O)Cc3c[nH]c4ccc(OC)cc34)c2c1`, the Ki is 0.28 µM. Next, `O=C(NCCCCNCCCNC(=O)c1cnc2cc(C(F)(F)F)ccc2c1O)c1cnc2cc(C(F)(F)F)ccc2c1O`: 0.85 µM; `O=C(CCc1ccc(O)c(O)c1)NCCCNCCCCNCCCNC(=O)CCc1ccc(O)c(O)c1` [KUKOAMINE A]: 1.39 µM. Molecule `O=C(CCc1c[nH]c2ccccc12)NCCCNCCCCNCCCNC(=O)CCc1c[nH]c2ccccc12` yielded a Ki of 0.35 µM. Next, `O=C(CCCc1c[nH]c2ccccc12)NCCCNCCCCNCCCNC(=O)CCCc1c[nH]c2ccccc12`: 1.26 µM.

As a reminder, the Ki is a dissociation constant, usually derived from enzyme kinetics or from competition with a known ligand. High values mean a looser hold on the target, low ones a stronger hold on the target.
